Data from ChEMBL document CHEMBL4350976, “Sequence modification of heptapeptide selected by phage display as homing device for HT-29 colon cancer cells to improve the anti-tumour activity of drug delivery systems” (Eur J Med Chem, 2019).
Where a SMILES comes first, the peptide text is derived from it. The star is where a group is joined. X1 = COc1cccc2c1C(=O)c1c(O)c3c(c(O)c1C2=O)C[C@@](O)(/C(C)=N/OCC(=O)*)C[C@@H]3O[C@H]1C[C@H](N)[C@H](O)[C@H](C)O1

What was measured:
[1] = system: HT-29; assay: Cytostatic activity against human HT-29 cells preincubated for 24 hrs under serum free condition followed by compound washout and further incubation for 48 hrs in presence of serum by MTT assay; type: functional, cell-based
Procedure, shortened: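 HT-29 cells were exposed to the compound for 24 h, washed, and kept a further 48 h. Viability was read by MTT. Absorbances were normalized to untreated controls and fitted by nonlinear regression to dose-response curves to give IC50.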

[2] = system: OVCAR-3; assay: Potency index, ratio of compound IC50 to Daunomycin IC50 for human OVCAR3 cells preincubated for 24 hrs under serum free condition followed by compound washout and further incubation for 48 hrs in presence of serum by MTT assay; type: functional
[3] = system: MCF7; assay: Potency index, ratio of compound IC50 to Daunomycin IC50 for human MCF7 cells preincubated for 24 hrs under serum free condition followed by compound washout and further incubation for 48 hrs in presence of serum by MTT assay; type: functional
[4] = Potency index, ratio of compound IC50 to Daunomycin IC50 for human WM983B cells preincubated for 24 hrs under serum free condition followed by compound washout and further incubation for 48 hrs in presence of serum by MTT assay; type: functional
[5] = system: MDA-MB-231; assay: Cytostatic activity against human MDA-MB-231 cells preincubated for 24 hrs under serum free condition followed by compound washout and further incubation for 48 hrs in presence of serum by MTT assay; type: functional, cell-based
Procedure, shortened: (§1)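 Cells were grown at 37 °C in 5% CO2 in medium with 10% heat-inactivated FBS (20% for OVCAR-3) plus penicillin/streptomycin. The medium was RPMI-1640 for most lines, DMEM for U-87 MG and MRC-5, and IMDM for PE/CA-PJ lines. Seeding was 3×10^3–10×10^3 cells per well. Cells had 24 h compound exposure, a wash, and 48 h further culture. Read-out was MTT, normalized to untreated cells and fitted by nonlinear regression for IC50.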

[6] = system: WiDr; assay: Cytostatic activity against human WiDr cells preincubated for 24 hrs under serum free condition followed by compound washout and further incubation for 48 hrs in presence of serum by MTT assay; type: functional, cell-based; procedure, shortened: as §1
[7] = system: HT-29; assay: Cytotoxicity against human HT-29 cells assessed as reduction in cell viability by measuring decrease in fluorescence intensity at 100 uM incubated for 3 hrs by flow cytometry; type: cell-based; conditions: ht-29, 3 h
[8] = system: B16; assay: Potency index, ratio of compound IC50 to Daunomycin IC50 for mouse B16 cells preincubated for 24 hrs under serum free condition followed by compound washout and further incubation for 48 hrs in presence of serum by MTT assay; type: functional
[9] = system: HepG2; assay: Cytostatic activity against human HepG2 cells preincubated for 24 hrs under serum free condition followed by compound washout and further incubation for 48 hrs in presence of serum by MTT assay; type: functional, cell-based; procedure, shortened: as §1
[10] = system: A549; assay: Cytostatic activity against human A549 cells preincubated for 24 hrs under serum free condition followed by compound washout and further incubation for 48 hrs in presence of serum by MTT assay; type: functional, cell-based; procedure, shortened: as §1
[11] = Potency index, ratio of compound IC50 to Daunomycin IC50 for human M24 cells preincubated for 24 hrs under serum free condition followed by compound washout and further incubation for 48 hrs in presence of serum by MTT assay; type: functional
[12] = Cytostatic activity against human WM983B cells preincubated for 24 hrs under serum free condition followed by compound washout and further incubation for 48 hrs in presence of serum by MTT assay; type: functional, cell-based; procedure, shortened: as §1
[13] = system: DU-145; assay: Cytostatic activity against human DU145 cells preincubated for 24 hrs under serum free condition followed by compound washout and further incubation for 48 hrs in presence of serum by MTT assay; type: functional, cell-based; procedure, shortened: as §1
[14] = system: 4T1; assay: Cytostatic activity against mouse 4T1 cells preincubated for 24 hrs under serum free condition followed by compound washout and further incubation for 48 hrs in presence of serum by MTT assay; type: functional, cell-based; procedure, shortened: as §1
[15] = Cytostatic activity against human M24 cells preincubated for 24 hrs under serum free condition followed by compound washout and further incubation for 48 hrs in presence of serum by MTT assay; type: functional, cell-based; procedure, shortened: as §1
[16] = Retention time of the compound using 0.1% TFA in water and 0.1% TFA in acetonitrile-water (80:20 v/v) as eluents by RP-HPLC analysis; type: physicochemical
Procedure, shortened: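 Analytical RP-HPLC. Eluent A was 0.1% TFA in water and eluent B was 0.1% TFA in acetonitrile-water (80:20, v/v). Gradient: 0% B held to 5 min, then to 90% B at 50 min. Flow 1 mL/min, detection at 220 nm. The column was a Phenomenex Aeris Peptide XB-C18 (250×4.6 mm, 3.6 μm) or a Nucleosil C18 (5 μm, 100 Å, 250×4.6 mm), depending on the conjugate series.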

[17] = Cytostatic activity against human PE/CA-PJ15 cells preincubated for 24 hrs under serum free condition followed by compound washout and further incubation for 48 hrs in presence of serum by MTT assay; type: functional, cell-based; procedure, shortened: as §1
[18] = system: MRC5; assay: Cytostatic activity against human MRC5 cells preincubated for 24 hrs under serum free condition followed by compound washout and further incubation for 48 hrs in presence of serum by MTT assay; type: ADME, cell-based; procedure, shortened: as §1
[19] = system: DU-145; assay: Potency index, ratio of compound IC50 to Daunomycin IC50 for human DU145 cells preincubated for 24 hrs under serum free condition followed by compound washout and further incubation for 48 hrs in presence of serum by MTT assay; type: functional
[20] = Drug uptake in human HT-29 cells cytoplasm at 50 uM after 90 mins by fluorescence based confocal microscopic analysis; type: ADME, subcellular; conditions: ht-29, 1.5 h
Procedure, shortened: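 HT-29 cells were incubated with 50 µM compound in RPMI for 90 min. Imaging was by confocal microscopy, with Dau detected at 550–600 nm emission.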

[21] = system: A2058; assay: Cytostatic activity against human A2058 cells preincubated for 24 hrs under serum free condition followed by compound washout and further incubation for 48 hrs in presence of serum by MTT assay; type: functional, cell-based; procedure, shortened: as §1
[22] = system: MDA-MB-231; assay: Potency index, ratio of compound IC50 to Daunomycin IC50 for human MDA-MB-231 cells preincubated for 24 hrs under serum free condition followed by compound washout and further incubation for 48 hrs in presence of serum by MTT assay; type: functional
[23] = system: PANC-1; assay: Cytostatic activity against human PANC1 cells preincubated for 24 hrs under serum free condition followed by compound washout and further incubation for 48 hrs in presence of serum by MTT assay; type: functional, cell-based; procedure, shortened: as §1
[24] = system: B16; assay: Cytostatic activity against mouse B16 cells preincubated for 24 hrs under serum free condition followed by compound washout and further incubation for 48 hrs in presence of serum by MTT assay; type: functional, cell-based; procedure, shortened: as §1
[25] = Drug uptake in mitochondria of human HT-29 cells assessed as increase in fluorescence at 50 uM after 30 mins by MitoTracker deep red staining based confocal microscopic analysis; type: ADME; conditions: ht-29, 0.5 h
Procedure, shortened: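 HT-29 cells were exposed to 50 µM conjugate for 30 min before imaging. Lysosomes were stained with LysoTracker Deep Red and mitochondria with MitoTracker Deep Red. Confocal imaging detected Dau at 550–600 nm.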

[26] = system: PANC-1; assay: Potency index, ratio of compound IC50 to Daunomycin IC50 for human PANC1 cells preincubated for 24 hrs under serum free condition followed by compound washout and further incubation for 48 hrs in presence of serum by MTT assay; type: functional
[27] = system: HCT-116; assay: Cytostatic activity against human HCT116 cells preincubated for 24 hrs under serum free condition followed by compound washout and further incubation for 48 hrs in presence of serum by MTT assay; type: functional, cell-based; procedure, shortened: as §1

## COc1cccc2c1C(=O)c1c(O)c3c(c(O)c1C2=O)C[C@@](O)(/C(C)=N/OCC(=O)N[C@@H](CC(C)C)C(=O)N[C@@H](CCCNC(=N)N)C(=O)N[C@@H](CCCNC(=N)N)C(=O)N[C@@H](Cc1ccc(O)cc1)C(=O)N[C@H](C(=O)N[C@@H](Cc1cnc[nH]1)C(=O)N[C@@H](CC(C)C)C(=O)N[C@@H](Cc1ccccc1)C(=O)N[C@@H](Cc1ccc(O)cc1)C(=O)N[C@@H](C)C(=O)N[C@H](C(N)=O)[C@@H](C)O)C(C)C)C[C@@H]3O[C@H]1C[C@H](N)[C@H](O)[C@H](C)O1 (X1-LRRYVHLFYAT-NH2)
[1]
  IC50: 6.5 to 11.6 µM
[2]
  Ratio IC50: 24
[3]
  Ratio IC50: 38.8
[4]
  Ratio IC50: 114.6
[5]
  IC50: 4.6 µM
[6]
  IC50: 15.1 µM
[7]
  Activity: Toxic
[8]
  Ratio IC50: 335.4
[9]
  IC50: 4.7 µM
[10]
  IC50: 5.9 µM
[11]
  Ratio IC50: 61.7
[12]
  IC50: 5.1 µM
[13]
  IC50: 3.5 µM
[14]
  IC50: 11.6 µM
[15]
  IC50: 5.8 µM
[16]
  Retention time: 31.2 to 33.2 min
[17]
  IC50: 7.4 µM
[18]
  IC50: 52.1 µM
[19]
  Ratio IC50: 142.3
[20]
  Drug uptake: Active
[21]
  IC50: 3.5 µM
[22]
  Ratio IC50: 86.6
[23]
  IC50: 26.9 µM
[24]
  IC50: 3 µM
[25]
  Drug uptake: Not Active
[26]
  Ratio IC50: 57.7
[27]
  IC50: 7.2 µM
